High-throughput results (PubChem BioAssay)
Shown are actives, neighbours in structure and some others; about 2.3% of the full set was active somewhere.
TRPC4 potent: TRPC4 (mouse) allosteric potentiation. Q9QUQ5. HEK293 TRPC4beta/mu-opioid, DAMGO EC20, Fluo-4 Ca2+ flux; active compounds read high. AID 2227. B-score at 10 µM. hit rate 0.42% among 310,000;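 active = B-score of calcium response area above 5 SD of library B-scores, with initial fluorescence ratio within 5 SD of library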
Target sequence (Q9QUQ5 whole entry, looked up): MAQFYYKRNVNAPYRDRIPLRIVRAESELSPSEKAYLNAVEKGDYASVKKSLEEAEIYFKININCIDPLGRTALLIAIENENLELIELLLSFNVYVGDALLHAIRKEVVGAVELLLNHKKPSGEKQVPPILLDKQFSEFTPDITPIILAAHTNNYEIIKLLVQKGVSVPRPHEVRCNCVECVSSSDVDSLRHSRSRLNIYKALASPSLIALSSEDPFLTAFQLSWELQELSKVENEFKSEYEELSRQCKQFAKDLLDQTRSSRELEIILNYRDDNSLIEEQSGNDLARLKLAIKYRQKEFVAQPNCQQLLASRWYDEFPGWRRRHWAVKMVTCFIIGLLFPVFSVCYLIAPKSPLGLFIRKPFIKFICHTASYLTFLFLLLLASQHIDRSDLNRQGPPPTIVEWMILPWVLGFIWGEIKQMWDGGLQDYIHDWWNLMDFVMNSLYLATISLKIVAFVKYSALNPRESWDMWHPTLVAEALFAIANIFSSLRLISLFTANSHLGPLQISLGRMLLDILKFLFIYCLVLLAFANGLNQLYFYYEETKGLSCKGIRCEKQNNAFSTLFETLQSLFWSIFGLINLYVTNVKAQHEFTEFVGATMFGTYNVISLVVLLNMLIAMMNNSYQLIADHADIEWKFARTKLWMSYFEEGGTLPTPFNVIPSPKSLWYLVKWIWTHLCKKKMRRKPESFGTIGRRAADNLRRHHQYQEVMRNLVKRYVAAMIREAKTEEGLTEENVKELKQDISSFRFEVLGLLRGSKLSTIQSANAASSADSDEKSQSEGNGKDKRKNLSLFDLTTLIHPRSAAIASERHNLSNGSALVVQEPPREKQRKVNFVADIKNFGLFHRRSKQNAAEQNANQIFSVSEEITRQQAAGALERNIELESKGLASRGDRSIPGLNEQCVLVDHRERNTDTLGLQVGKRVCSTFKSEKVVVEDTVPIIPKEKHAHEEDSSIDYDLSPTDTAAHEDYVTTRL
TRPC6 inhibitor: blocks the mouse TRPC6 cation channel; Q61143; HEK293-TRPC6, membrane potential dye, ACh-evoked depolarization; active compounds read low; B-score at 10 µM; hit rate 1.1% among 310,000; AID 2553;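 active = B-score under library mean minus 3 SD, initial fluorescence not abnormally high, positive integrated signal ratio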;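 note: B-score derived from integrated fluorescence ratio over the kinetic read; more negative B-score means stronger inhibition of depolarization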
TRPC6 act: mouse TRPC6 channel activation. Q61143. HEK293-TRPC6 membrane potential dye fluorescence; active compounds read high. B-score at 10 µM. hit rate 0.13% among 310,000. AID 2550;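 active = B-score of the integrated fluorescence ratio above library mean plus 3 SD, and starting fluorescence ratio within library mean plus 5 SD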;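 note: higher score means more depolarization so channel activation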
TRPC4 inh: inhibitors of mouse TRPC4 channel. HEK293 TRPC4beta/mu-opioid, DAMGO-evoked Fluo4 calcium flux; active compounds read low. hit rate 0.39% among 300,000. Q9QUQ5. B-score at 10 µM;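 active = B-score over 3 SD under the library average, no early fluorescence shift, positive overall ratio signal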
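test system = HEK293 cells with stable TRPC4beta plus mu-opioid receptor expression | detection = Fluo4 Ca2+ flux fluorescence | read-out = integrated fluorescence ratio relative to baseline, converted to per-well B score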
TRPC4 act: opens the mouse TRPC4 cation channel. Q9QUQ5. HEK293 TRPC4beta/mu-opioid, Fluo4 calcium fluorescence; active compounds read high. B-score at 10 µM. hit rate 0.49% among 310,000. AID 2237;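 active = B-score above 5 SD of library B-scores, and initial fluorescence ratio not above library mean plus 5 SD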;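 note: positive B-score marks a calcium rise read as TRPC4 activation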
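Technique: kinetic Fluo4 calcium fluorescence; Test system: TRPC4beta and mu-opioid receptor HEK293 stable cells; Measure: B-scored integrated calcium fluorescence ratio; Benchmarks: low control buffer alone, high control maximal DAMGO; Schedule: 45 min room-temperature Fluo4 loading, 110 s read.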
TRPC4 spec 2: second selectivity test of TRPC6 inhibitors: effect on mouse TRPC4; shares compounds with TRPC6 inhibitor; HEK293 TRPC4/MOR, membrane potential dye fluorescence; channel activated by saturating DAMGO dose; inhibition, % at 10 µM; hit rate 42% among 920;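 active = compounds whose fluorescence signal differed from control wells by over 3 SD, either direction, in both duplicate plates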
TRPC4 spec: mouse TRPC4 off-target activity of TRPC6 inhibitors | shares compounds with TRPC6 inhibitor | hit rate 61% among 920 | HEK293 TRPC4/mu-opioid, membrane potential fluorescence | activity change, negative = inhibition, % at 10 µM | AID 2777;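 active = rise or fall in signal beyond 3 SD of buffer-only wells in both replicate plates, either sign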;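 note: integrated kinetic ratio of fluorescence range over baseline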
HEK293 MPD ctr 2-1: parental HEK293 nonspecific activity of TRPC6 inhibitors, second screen. shares compounds with TRPC6 inhibitor. parental HEK293 membrane potential dye fluorescence; maximal acetylcholine challenge after compound addition. signal change vs control, % at 10 µM. hit rate 31% among 920;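 active = membrane potential signal moving either way by over 3 SD of the maximum-effect control, in both duplicate plates, meaning non-specific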
HEK293 MPD ctr-1: parental HEK293 nonspecific activity of TRPC6 inhibitors. parental HEK293 membrane potential dye fluorescence. membrane potential signal change, % at 10 µM. AID 2780. shares compounds with TRPC6 inhibitor. hit rate 60% among 920;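 active = membrane potential signal shifting up or down by more than 3 SD of buffer-only wells, on both duplicate plates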
HEK293 MPD ctr-2: checks TRPC6 modulator effects in parental HEK293 cells. shares compounds with TRPC6 inhibitor. membrane potential dye fluorescence. hit rate 51% among 2,400. membrane potential signal change, % at 10 µM;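 active = membrane potential signal moves up or down beyond 5 SD from buffer-only wells, on both duplicate plates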
HEK293 MPD ctr 2-2: second check of TRPC6 modulator effects in parental HEK293 cells; shares compounds with TRPC6 inhibitor; membrane potential dye fluorescence; after compound, maximal acetylcholine stimulation; inhibition, % at 10 µM; hit rate 14% among 2,400; AID 488926;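 active = membrane potential signal drops by more than 5 SD from the mean control signal, in both duplicate plates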
TRPC4 ctr mod: mouse TRPC4 off-target activity of TRPC6 modulators; hit rate 69% among 2,400; percent change from control (negative = decrease, positive = increase), % at 10 µM; shares compounds with TRPC6 inhibitor; HEK293 TRPC4/mu-opioid, membrane potential fluorescence;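 active = membrane potential signal moved up or down beyond 5 SD of buffer control wells, in both duplicate plates, actives on both sides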
TRPC4/MOR inh 2: second selectivity test of TRPC6 modulators against mouse TRPC4; shares compounds with TRPC6 inhibitor; HEK293 TRPC4/mu-opioid, membrane potential dye fluorescence; stimulated with maximal-effect DAMGO; inhibition, % at 10 µM; hit rate 55% among 2,400; AID 488928;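 active = drop in membrane potential signal beyond 5 SD of the control wells in both duplicate plates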;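 note: TRPC4 counter screen for TRPC6 hits run under conditions tuned for TRPC6 not TRPC4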
TRPC6 inh conf: mouse TRPC6 inhibitor confirmation; HEK293-TRPC6, membrane potential dye, ACh-evoked depolarization; AID 488960; inhibition, % at 10 µM; hit rate 43% among 3,300; shares compounds with TRPC6 inhibitor;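 active = fluorescence ratio falls more than 5 SD below the full-stimulation control mean, in both duplicate runs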;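 note: integrated fluorescence ratio of peak minus minimum over baseline after agonist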
TRPC6 act confirm: mouse TRPC6 activator confirmation; hit rate 11% among 2,800; activation, % at 10 µM; HEK293-TRPC6 membrane potential dye fluorescence, FDSS; AID 488961; shares compounds with TRPC6 inhibitor;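 active = ratio signal rise beyond 5 SD above unstimulated control wells' mean, seen in both duplicate runs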
Hits are given with their value.

For Cc1ccc(C23CC4CC(CC(CN)(C4)C2)C3)cc1 the results were TRPC4 potent inactive, TRPC6 inhibitor -7.5, TRPC6 act inactive, TRPC4 inh inactive, TRPC4 act inactive, TRPC4 spec 2 42%, TRPC4 spec -11%, HEK293 MPD ctr 2-1 inactive, HEK293 MPD ctr-1 -176%, TRPC6 inh conf inactive and TRPC6 act confirm inactive.
Cc1c(CN(C)C)c2c(n1Cc1ccccc1)C(=O)c1ccccc1-2 was read as TRPC4 potent inactive, TRPC6 inhibitor -7, TRPC6 act inactive, TRPC4 inh -6, TRPC4 act inactive, HEK293 MPD ctr-2 -174%, HEK293 MPD ctr 2-2 inactive, TRPC4 ctr mod -33%, TRPC4/MOR inh 2 78%, TRPC6 inh conf 44% and TRPC6 act confirm inactive.
Screening Cc1ccc(Nc2cc(C)nc3c(C)cccc23)cc1 returned TRPC4 potent inactive, TRPC6 inhibitor -6.8, TRPC6 act inactive, TRPC4 inh -7, TRPC4 act inactive, TRPC4 spec 2 20%, TRPC4 spec inactive, HEK293 MPD ctr 2-1 22%, HEK293 MPD ctr-1 -196%, TRPC6 inh conf 98% and TRPC6 act confirm inactive.
Cc1cc(N2CCCC2)nc2ccccc12 was read as TRPC4 potent inactive, TRPC6 inhibitor -8.2, TRPC6 act inactive, TRPC4 inh inactive, TRPC4 act inactive, TRPC4 spec 2 50%, TRPC4 spec -30%, HEK293 MPD ctr 2-1 -6.5%, HEK293 MPD ctr-1 -410%, TRPC6 inh conf 53% and TRPC6 act confirm inactive.
Nc1ccc(C(=O)N/N=C/c2cn(Cc3ccc(F)cc3)c3ccccc23)cc1 was read as TRPC4 potent inactive, TRPC6 inhibitor inactive, TRPC6 act inactive, TRPC4 inh inactive and TRPC4 act inactive.
CC(C)CN1CCN(Cc2cccn2-c2cccnc2)CC1CCO (stereo not given) was read as TRPC4 potent inactive, TRPC6 inhibitor inactive, TRPC6 act inactive, TRPC4 inh inactive and TRPC4 act inactive.
For CC(C)c1c(O)nc(SCCN2CCOCC2)[nH]c1=O the results were TRPC4 potent inactive, TRPC6 inhibitor inactive, TRPC6 act inactive, TRPC4 inh inactive and TRPC4 act inactive.
For Cc1cccc(OCCOC(=O)c2c(-c3ccccc3)noc2C)c1 the results were TRPC4 potent inactive, TRPC6 inhibitor inactive, TRPC6 act inactive, TRPC4 inh inactive and TRPC4 act inactive.
`Cn1c(-c2ccc(F)cc2)cnc1NCc1ccccc1F` gave TRPC4 potent inactive, TRPC6 inhibitor inactive, TRPC6 act inactive, TRPC4 inh inactive and TRPC4 act inactive.
Cc1ccc(-c2c[n+](CC(=O)N3c4ccccc4Sc4ccccc43)c3n2CCC3)cc1 was read as TRPC4 potent inactive, TRPC6 inhibitor -5.9, TRPC6 act inactive, TRPC4 inh inactive, TRPC4 act inactive, HEK293 MPD ctr-2 inactive, HEK293 MPD ctr 2-2 inactive, TRPC4 ctr mod -14%, TRPC4/MOR inh 2 inactive, TRPC6 inh conf 71% and TRPC6 act confirm inactive.
`CCOC(=O)C1CCCN(C(=O)c2sc3nc(C)nc(N(CC)CC)c3c2C)C1` (stereo not given) gave TRPC4 potent inactive, TRPC6 inhibitor -5.22, TRPC6 act inactive, TRPC4 inh inactive, TRPC4 act inactive, HEK293 MPD ctr-2 110.0%, HEK293 MPD ctr 2-2 inactive, TRPC4 ctr mod 22.5%, TRPC4/MOR inh 2 36.0% and TRPC6 inh conf 37.5%.
For O=C(COc1ccc2c3c(c(=O)oc2c1)CCCC3)N[C@@H](Cc1ccccc1)C(=O)O the results were TRPC4 potent inactive, TRPC6 inhibitor inactive, TRPC6 act inactive, TRPC4 inh inactive and TRPC4 act inactive.
`Cc1ccc2nc3c(cc(S(=O)(=O)c4ccccc4)c(=N)n3Cc3ccco3)c(=O)n2c1` gave TRPC4 potent inactive, TRPC6 inhibitor -5.46, TRPC6 act inactive, TRPC4 inh inactive, TRPC4 act inactive, HEK293 MPD ctr-2 inactive, HEK293 MPD ctr 2-2 inactive, TRPC4 ctr mod inactive, TRPC4/MOR inh 2 inactive, TRPC6 inh conf inactive and TRPC6 act confirm inactive.
O=C(CCN1C(=O)C2C3CCC(C3)C2C1=O)Nc1cccc(Cl)c1 (stereo not given) was read as TRPC4 potent inactive, TRPC6 inhibitor inactive, TRPC6 act inactive, TRPC4 inh inactive and TRPC4 act inactive.
For CC1(C)CC(N=C2C([N+](=O)[O-])=CC=C3C2=NC2(CCCCC2)N3O)CC(C)(C)N1 the results were TRPC4 potent inactive, TRPC6 inhibitor -5.25, TRPC6 act inactive, TRPC4 inh inactive, TRPC4 act inactive, HEK293 MPD ctr-2 -130.5%, HEK293 MPD ctr 2-2 inactive, TRPC4 ctr mod -26.0%, TRPC4/MOR inh 2 29.5%, TRPC6 inh conf inactive and TRPC6 act confirm inactive.
Screening OC(COc1cccc2ccccc12)CN1CCN(c2ccccc2Cl)CC1 (stereo not given) returned TRPC4 potent inactive, TRPC6 inhibitor inactive, TRPC6 act inactive, TRPC4 inh inactive and TRPC4 act inactive.
Screening CCN(CC#CCC(O)(c1ccccc1)C1CCCC1)C(C)C (stereo not given) returned TRPC4 potent inactive, TRPC6 inhibitor -5.6, TRPC6 act inactive, TRPC4 inh inactive, TRPC4 act inactive, HEK293 MPD ctr-2 188%, HEK293 MPD ctr 2-2 inactive, TRPC4 ctr mod 34%, TRPC4/MOR inh 2 inactive and TRPC6 inh conf 56%.
Cn1c(/C=C/c2ccccc2)nc2ccccc21 was read as TRPC4 potent inactive, TRPC6 inhibitor -7.9, TRPC6 act inactive, TRPC4 inh inactive, TRPC4 act inactive, TRPC4 spec 2 23%, TRPC4 spec 3.3%, HEK293 MPD ctr 2-1 inactive, HEK293 MPD ctr-1 -204%, TRPC6 inh conf inactive and TRPC6 act confirm inactive.
